The values below come from ChEMBL document CHEMBL1156059, “Thienopyrimidine-based P2Y12 platelet aggregation inhibitors” (Bioorg Med Chem Lett, 2009).

Assay [1] concerns the target T1, P2Y purinoceptor 12 (Homo sapiens, UniProt Q9H244). Description: Binding affinity to human recombinant P2Y12 receptor expressed on CHO cell membrane. Format: cell membranes. The method in brief:
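Competition binding against 33P 2-MeSADP (added as a 1 nM solution) on membranes from CHO cells transfected with recombinant human P2Y12. Membranes were used at 10, 1 or 0.3 µg/well depending on method. Buffer contained 0.02% BSA, ascorbic acid and protease inhibitors. Cold 2-MeSADP (1.5 µM solution) served as control. Compounds were run as a seven-point threefold series from 10 µM, in triplicate. Plates were incubated 1 h at room temperature, then GF/B filtered and scintillation counted.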

A short description of assay [2]: Antiplatelet aggregatory activity in human platelet rich plasma assessed as inhibition of ADP-induced platelet aggregation. Format: functional. The method in brief:
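Human PRP was obtained by centrifuging whole blood at 200g for 15 min at room temperature, then adjusted to 300,000 platelets/µL with autologous platelet-poor plasma (2380g spin). Stirred PRP was mixed with compound, and aggregation was started with 20 µM ADP. Aggregation was read as the increase in light transmittance on a microplate spectrophotometer. Each concentration was run in duplicate.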

Assay [3] addresses T1, P2Y purinoceptor 12. The experiment in a line: Binding affinity to human recombinant P2Y12 receptor expressed in CHO cell membrane in presence of HSA and human AGP. Format: cell membranes. A digest of the protocol: (§1)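 Same 33P 2-MeSADP filtration binding on recombinant human P2Y12 CHO membranes (1 or 0.3 µg/well), room temperature, 1 h. Membranes were prepared with 5X HSA (1.75%) and 5X AGP (0.075%). Compounds were run as a seven-point threefold series from 10 µM, in triplicate. Fold shift is the Ki with added protein divided by the Ki without protein.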

The species entered for the next assay is Homo sapiens. Description: Ratio of Ki for human recombinant P2Y12 in presence of HSA and AGP to Ki for human recombinant P2Y12. A digest of the protocol:
as §1

T1 sequence (Q9H244 whole entry): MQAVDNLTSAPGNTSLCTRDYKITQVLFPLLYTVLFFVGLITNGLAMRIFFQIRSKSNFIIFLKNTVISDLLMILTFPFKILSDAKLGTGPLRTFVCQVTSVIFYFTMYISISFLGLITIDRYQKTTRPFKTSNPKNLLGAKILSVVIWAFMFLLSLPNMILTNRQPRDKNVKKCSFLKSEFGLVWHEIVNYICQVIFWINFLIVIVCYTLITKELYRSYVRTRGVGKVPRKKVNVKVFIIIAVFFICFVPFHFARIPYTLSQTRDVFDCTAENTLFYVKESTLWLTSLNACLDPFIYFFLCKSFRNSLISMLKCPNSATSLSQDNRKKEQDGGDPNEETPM

The term Ki denotes a measure of affinity in units of concentration, obtained from inhibition or displacement. By IC50 is commonly meant the concentration that gives 50% inhibition. As to `CCc1cc2c(N3CCN(C(C)=O)CC3)nc(NC(=O)NCCC(=O)O)nc2s1`, the Ki on P2Y purinoceptor 12 [1] worked out at 460 nM; on P2Y purinoceptor 12 [3], 380 nM. In assay [2], the IC50 is 38000 nM. Further, in the assay filed under Homo sapiens, the Ratio Ki was 0.8.

In the case of `CCc1cc2c(N3CCN(C(=O)Oc4cccc5ccccc45)CC3)ncnc2s1`, the Ki on P2Y purinoceptor 12 [1] came to 130 nM. For the same compound, the half-maximal inhibitory concentration (IC50) in assay [2] came out at 1250 nM.

Consider `CCc1cc2c(N3CCN(C(=O)C(F)(F)F)CC3)ncnc2s1`, for which the IC50 in assay [2] was found to be 18000 nM.

`CCc1cc2c(N3CCN(C(=O)c4ccc(-c5ccccc5)cc4)CC3)nc(N3[C@@H](C(N)=O)CC[C@H]3C(N)=O)nc2s1`: the Ki was found to be 4 nM at P2Y purinoceptor 12 [1] and 21 nM at P2Y purinoceptor 12 [3]. In addition, in assay [2], the IC50 came out at 3000 nM. Further, the Ratio Ki in the assay filed under Homo sapiens was 5.

On to `CCc1cc2c(N3CCN(C(=O)c4ccc(-c5ccccc5)cc4)CC3)nc(N3CC(O)C3)nc2s1`, for which the Ki worked out at 27 nM on P2Y purinoceptor 12 [1] and 297 nM on P2Y purinoceptor 12 [3]. The IC50 in assay [2] was found to be 30000 nM. Besides, in the assay listed under Homo sapiens, the Ratio Ki is 11.

For `CCc1cc2c(N3CCN(C(=O)C(C)C)CC3)nc(NC(=O)NCCC(=O)O)nc2s1`, the Ki at P2Y purinoceptor 12 [1] came to 36 nM; at P2Y purinoceptor 12 [3] it was 46 nM. Moreover, the half-inhibitory concentration (IC50) in assay [2] is 4000 nM. Also, in the assay listed under Homo sapiens, the Ratio Ki was determined as 1.3.

Regarding `CCc1cc2c(N3CCN(C(=O)c4ccc(-c5ccccc5)cc4)CC3)nc(N3CCC(O)C3)nc2s1` (stereo not drawn), the Ki is 35 nM at P2Y purinoceptor 12 [1] and 241 nM at P2Y purinoceptor 12 [3]. The IC50 in assay [2] came out at 37000 nM. Further, in the assay filed under Homo sapiens, the Ratio Ki came out at 7.

For the compound `CCc1cc2c(N3CCN(C(=O)Cc4ccccc4)CC3)ncnc2s1`, on P2Y purinoceptor 12 [1], the Ki turned out to be 660 nM. The half-maximal inhibitory concentration (IC50) in assay [2] stood at 28000 nM.

Consider `CCc1cc2c(N3CCN(C(=O)c4ccc(-c5ccccc5)cc4)CC3)nc(N3C[C@@H](O)C[C@H]3C(=O)O)nc2s1`, for which the values for the Ki at P2Y purinoceptor 12 [1] and on P2Y purinoceptor 12 [3] were 5 nM and 31 nM, respectively. Moreover, in assay [2], the IC50 came out at 4000 nM. Moreover, the Ratio Ki in the assay filed under Homo sapiens was 6.

Regarding `CCc1cc2c(N3CCN(C(=O)c4ccc(-c5ccccc5)cc4)CC3)nc(N3CCC(N)CC3)nc2s1`, the Ki at P2Y purinoceptor 12 [1] amounted to 240 nM; at P2Y purinoceptor 12 [3], 325 nM. In addition, in assay [2], the IC50 is 40000 nM. Further, the Ratio Ki in the assay listed under Homo sapiens came to 1.3.

For `CCc1cc2c(N3CCN(C(=O)c4ccc(-c5ccccc5)cc4)CC3)nc(NCCO)nc2s1`, the Ki was 37 nM at P2Y purinoceptor 12 [1] and 163 nM at P2Y purinoceptor 12 [3]. For the same compound, the IC50 in assay [2] is 21000 nM. For the same compound, the Ratio Ki in the assay filed under Homo sapiens came out at 4.4.

On to `CCc1cc2c(N3CCN(C(=O)Cc4ccc(F)c(F)c4)CC3)nc(NC(=O)NCCC(=O)O)nc2s1`, for which the values for the Ki on P2Y purinoceptor 12 [1] and at P2Y purinoceptor 12 [3] were 68 nM and 140 nM, respectively. The IC50 in assay [2] was 34000 nM. Moreover, the Ratio Ki in the assay filed under Homo sapiens was 2.

`CCc1cc2c(N3CCN(C(=O)c4ccc(-c5ccccc5)cc4)CC3)nc(NC(=O)NCCC(=O)O)nc2s1`: the IC50 in assay [2] stood at 5000 nM. Besides, the Ki at P2Y purinoceptor 12 [3] came to 10 nM. In the assay filed under Homo sapiens, the Ratio Ki was found to be 3.3.

As for `CCc1cc2c(N3CCN(C(=O)c4ccc(-c5ccccc5)cc4)CC3)nc(N3CCN(C(=O)C(F)(F)F)CC3)nc2s1`, the inhibitory constant (Ki) on P2Y purinoceptor 12 [1] was found to be 839 nM; at P2Y purinoceptor 12 [3], 1810 nM. Also, in assay [2], the IC50 was above 100000 nM. Besides, the Ratio Ki in the assay listed under Homo sapiens was determined as 2.

As to `CCc1cc2c(N3CCN(C(=O)c4ccc(-c5ccccc5)cn4)CC3)nc(NC(=O)NCCC(=O)O)nc2s1`, the Ki on P2Y purinoceptor 12 [1] amounted to 37 nM; on P2Y purinoceptor 12 [3] it was 161 nM. Besides, in assay [2], the IC50 amounted to 42000 nM. Further, the Ratio Ki in the assay listed under Homo sapiens stood at 4.3.

Turning to `CCc1cc2c(N3CCN(C(=O)Cc4ccccc4)CC3)nc(NC(=O)NCCC(=O)O)nc2s1`, the Ki is 223 nM on P2Y purinoceptor 12 [1] and 231 nM on P2Y purinoceptor 12 [3]. In addition, the IC50 in assay [2] stood at 16000 nM. For the same compound, in the assay listed under Homo sapiens, the Ratio Ki stood at 1.

Regarding `CCc1cc2c(N3CCN(C(=O)CC(C)C)CC3)ncnc2s1`, on P2Y purinoceptor 12 [1], the inhibition constant (Ki) came to 2100 nM. In addition, the IC50 in assay [2] amounted to 8000 nM.

For the compound `CCC(=O)N1CCN(c2nc(NC(=O)NCCC(=O)O)nc3sc(CC)cc23)CC1`, the Ki came out at 295 nM at P2Y purinoceptor 12 [1] and 367 nM on P2Y purinoceptor 12 [3]. The IC50 in assay [2] stood at 16000 nM. Also, the Ratio Ki in the assay filed under Homo sapiens was 1.2.

On to `CCc1cc2c(N3CCN(C(=O)c4ccc(-c5ccccc5)cc4)CC3)nc(NC[C@@H](O)CO)nc2s1`, for which the Ki at P2Y purinoceptor 12 [1] worked out at 19 nM; on P2Y purinoceptor 12 [3] it was 75 nM. For the same compound, in assay [2], the IC50 stood at 11000 nM. Moreover, the Ratio Ki in the assay listed under Homo sapiens worked out at 4.

Turning to `CCc1cc2c(N3CCN(C(=O)CCOc4ccccc4)CC3)nc(NC(=O)NCCC(=O)O)nc2s1`, the Ki at P2Y purinoceptor 12 [1] was determined as 213 nM; at P2Y purinoceptor 12 [3], 783 nM. Further, the IC50 in assay [2] is 86000 nM. For the same compound, the Ratio Ki in the assay filed under Homo sapiens stood at 3.7.

For the compound `CCc1cc2c(N3CCN(C(=O)c4ccc(-c5ccccc5)cc4)CC3)nc(NCCCO)nc2s1`, the Ki was 78 nM on P2Y purinoceptor 12 [1] and 441 nM on P2Y purinoceptor 12 [3]. Besides, the IC50 in assay [2] was 56000 nM. In addition, the Ratio Ki in the assay filed under Homo sapiens is 5.6.

With `CCc1cc2c(N3CCN(C(=O)COc4cccc(OC)c4)CC3)nc(NC(=O)NCCC(=O)O)nc2s1`, the Ki on P2Y purinoceptor 12 [1] stood at 191 nM; on P2Y purinoceptor 12 [3] it was 447 nM. Besides, the IC50 in assay [2] worked out at 39000 nM. Besides, the Ratio Ki in the assay listed under Homo sapiens stood at 2.3.

In the case of `CCc1cc2c(N3CCN(C(=O)CC(F)(F)F)CC3)ncnc2s1`, at P2Y purinoceptor 12 [1], the Ki was 2990 nM. For the same compound, the IC50 in assay [2] was 28000 nM.

`CCc1cc2c(N3CCN(C(=O)CCCCOc4ccccc4)CC3)ncnc2s1`: the IC50 in assay [2] turned out to be 4000 nM.

On to `CCc1cc2c(N3CCN(C(=O)c4ccc(-c5ccccc5)cc4)CC3)nc(N3CCCC(C(N)=O)C3)nc2s1` (stereo not drawn), for which the Ki is 31 nM at P2Y purinoceptor 12 [1] and 203 nM on P2Y purinoceptor 12 [3]. Further, in assay [2], the IC50 came to 73000 nM. Further, in the assay listed under Homo sapiens, the Ratio Ki amounted to 6.5.

Regarding `CCc1cc2c(N3CCN(C(=O)c4ccc(-c5ccccc5)cc4)CC3)nc(NCCC(=O)O)nc2s1`, the IC50 in assay [2] was 57000 nM. In addition, the Ki on P2Y purinoceptor 12 [3] amounted to 122 nM. The Ratio Ki in the assay filed under Homo sapiens was 15.

`CCc1cc2c(N3CCN(C(=O)c4ccccc4)CC3)ncnc2s1`: the Ki on P2Y purinoceptor 12 [1] was 4400 nM.

As to `CCc1cc2c(N3CCN(C(=O)c4ccc(-c5ccccc5)cc4)CC3)nc(N3CCNCC3)nc2s1`, the figures for the Ki on P2Y purinoceptor 12 [1] and at P2Y purinoceptor 12 [3] were 410 nM and 397 nM, respectively. In addition, in assay [2], the IC50 was determined as 45000 nM. Further, the Ratio Ki in the assay filed under Homo sapiens is 1.

Take `CCc1cc2c(N3CCN(C(=O)COc4ccccc4)CC3)nc(NC(=O)NCCC(=O)O)nc2s1`: the values for the Ki on P2Y purinoceptor 12 [1] and on P2Y purinoceptor 12 [3] were 539 nM and 593 nM, respectively. In addition, the IC50 in assay [2] was 25000 nM. Further, the Ratio Ki in the assay listed under Homo sapiens worked out at 1.1.

With `CCc1cc2c(N3CCN(C(=O)c4ccc(-c5ccccc5)cc4)CC3)ncnc2s1`, the Ki at P2Y purinoceptor 12 [1] amounted to 29 nM. Besides, in assay [2], the IC50 was 7000 nM.

Turning to `CCc1cc2c(N3CCN(C(=O)CC(F)(F)F)CC3)nc(NC(=O)NCCC(=O)O)nc2s1`, the results for the Ki on P2Y purinoceptor 12 [1] and at P2Y purinoceptor 12 [3] were 177 nM and 172 nM, respectively. Besides, the IC50 in assay [2] amounted to 18000 nM. Moreover, the Ratio Ki in the assay listed under Homo sapiens was determined as 1.
